In ChEMBL document CHEMBL4266007, “Synthesis and Biological Evaluation of an Indazole-Based Selective Protein Arginine Deiminase 4 (PAD4) Inhibitor” (ACS Med Chem Lett, 2018):
Each block holds one molecule with its values, some of them ahead of it. Activity calls are given as the source filed them. The calls are words filed in the database; no cut-off is given here.

Experiments:
[1] = species on record: Homo sapiens; assay: Ratio of Kinact/Ki for PAD1 (unknown origin) to Kinact/Ki for PAD4 (unknown origin)
[2] = species on record: Homo sapiens; assay: Ratio of Kinact/Ki for PAD1 (unknown origin) to Kinact/Ki for PAD2 (unknown origin)
[3] = species on record: Homo sapiens; assay: Ratio of Kinact/Ki for PAD1 (unknown origin) to Kinact/Ki for PAD3 (unknown origin)
[4] = species on record: Homo sapiens; assay: Ratio of Kinact/Ki for PAD4 (unknown origin) to Kinact/Ki for PAD3 (unknown origin)
[5] = species on record: Homo sapiens; assay: Ratio of Kinact/Ki for PAD4 (unknown origin) to Kinact/Ki for PAD1 (unknown origin)
[6] = species on record: Homo sapiens; assay: Ratio of Kinact/Ki for PAD4 (unknown origin) to Kinact/Ki for PAD2 (unknown origin)
[7] = biological target: T1, Protein-arginine deiminase type-4 (Homo sapiens, UniProt Q9UM07); assay: Inhibition of PAD4 in human HL60 cells assessed as reduction in A23187-induced citrullinated H4 level at 5 to 10 uM preincubated for 15 mins followed by A23187 addition measured after 15 mins by Western blot analysis; format: cell-based
How it was run: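 HL-60 cells differentiated into mature granulocytes, which express PAD4, then stimulated with a calcium ionophore to trigger histone H4 citrullination. Cell lysates were analysed by Western blot using an anti-citrulline histone H4 antibody.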

[8] = species on record: Homo sapiens; assay: Ratio of Kinact/Ki for PAD3 (unknown origin) to Kinact/Ki for PAD4 (unknown origin)
[9] = species on record: Homo sapiens; assay: Ratio of Kinact/Ki for PAD3 (unknown origin) to Kinact/Ki for PAD2 (unknown origin)
[10] = species on record: Homo sapiens; assay: Ratio of Kinact/Ki for PAD3 (unknown origin) to Kinact/Ki for PAD1 (unknown origin)
[11] = biological target: T1, Protein-arginine deiminase type-4; assay: Inhibition of PAD4 (unknown origin) preincubated for 15 mins followed by BAEE addition measured after 15 mins by spectrophotometric method
[12] = species on record: Homo sapiens; assay: Ratio of Kinact/Ki for PAD2 (unknown origin) to Kinact/Ki for PAD3 (unknown origin)
[13] = species on record: Homo sapiens; assay: Ratio of Kinact/Ki for PAD2 (unknown origin) to Kinact/Ki for PAD4 (unknown origin)
[14] = species on record: Homo sapiens; assay: Ratio of Kinact/Ki for PAD2 (unknown origin) to Kinact/Ki for PAD1 (unknown origin)

T1 sequence (Q9UM07 whole entry): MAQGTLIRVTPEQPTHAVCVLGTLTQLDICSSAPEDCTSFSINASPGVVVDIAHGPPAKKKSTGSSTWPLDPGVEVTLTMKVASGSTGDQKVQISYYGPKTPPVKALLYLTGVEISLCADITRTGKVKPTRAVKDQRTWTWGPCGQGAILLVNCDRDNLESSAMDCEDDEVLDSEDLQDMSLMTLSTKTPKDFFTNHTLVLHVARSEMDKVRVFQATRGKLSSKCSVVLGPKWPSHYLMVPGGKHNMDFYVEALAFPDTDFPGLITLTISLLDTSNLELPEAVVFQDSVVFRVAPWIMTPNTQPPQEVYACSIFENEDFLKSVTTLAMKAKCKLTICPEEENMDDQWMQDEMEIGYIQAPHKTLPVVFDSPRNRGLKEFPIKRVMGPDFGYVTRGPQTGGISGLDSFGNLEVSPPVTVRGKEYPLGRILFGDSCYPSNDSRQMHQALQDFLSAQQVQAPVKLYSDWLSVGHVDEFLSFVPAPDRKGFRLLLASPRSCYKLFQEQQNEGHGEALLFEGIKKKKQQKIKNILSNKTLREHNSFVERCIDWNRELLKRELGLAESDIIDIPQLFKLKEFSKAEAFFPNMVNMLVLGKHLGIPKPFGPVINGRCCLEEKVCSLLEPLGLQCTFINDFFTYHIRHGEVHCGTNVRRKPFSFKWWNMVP

Structure (SMILES): CC(C)(C)n1nnc([C@H](CCCNC(=N)CCl)NC(=O)c2cccc(C(=O)O)c2)n1
Ratio [1]: > 3 | Ratio [2]: > 3 | Ratio [3]: > 3

Structure (SMILES): N=C(CCl)NCCCC1NC(=O)N(Cc2ccc(-c3ccccc3Cl)cc2)C1=O (racemic)
Ratio [8]: > 10 | Ratio [9]: > 10 | Ratio [10]: > 10

Structure (SMILES): Cn1cc(CCCNC(=N)CCl)c2ccccc21
IC50 [11]: 190 µM

Structure (SMILES): N=C(CCl)NCCC[C@H](NC(=O)c1ccccc1)C(N)=O
inhibition [7]: Active

Structure (SMILES): CCN1Cc2ccc(C(=O)N[C@@H](CCCNC(=N)CF)c3nc4c(OC)cccc4n3C)cc2C1=O
Ratio [12]: > 5 | Ratio [13]: > 5 | Ratio [14]: > 5

More lines, now with the values ahead:

Ratio [4]: 2
Structure (SMILES): N=C(CCl)NCCCc1nn(CC2CCCC2)c2cc(Cl)ccc12

Ratio [4]: 1.6
Structure (SMILES): N=C(CCl)NCCCc1nn(CC2CCCC2)c2ccc(Cl)cc12

Ratio [4]: 11 | Ratio [5]: 2700 | Ratio [6]: 58 | inhibition [7]: Active
Structure (SMILES): N=C(CCl)NCCCc1nn(CC2CCCC2)c2cc(Cl)c(Cl)c(Cl)c12

Ratio [4]: 1.3
Structure (SMILES): N=C(CCl)NCCCc1nn(CC2CCCC2)c2cccc(Cl)c12

Ratio [4]: 7.5 | Ratio [5]: 3300 | Ratio [6]: 72
Structure (SMILES): N=C(CCl)NCCCc1nn(CC2CCCC2)c2cc(Cl)cc(Cl)c12
